Data taken from ChEMBL document CHEMBL1144398, “Structure-based design, parallel synthesis, structure-activity relationship, and molecular modeling studies of thiocarbamates, new potent non-nucleoside HIV-1 reverse transcriptase inhibitor isosteres of phenethylthiazolylthiourea derivatives” (J Med Chem, 2005).

What was measured:
MT4 [1] = test: Ratio of CC50 to that of EC50 determined in MT-4 cells; format: functional
Procedure, shortened: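 Selectivity index, calculated as CC50/EC50. CC50 came from MTT viability of mock-infected MT-4 cells and EC50 from MTT-read protection of HIV-1-infected MT-4 cells from cytopathogenicity, with both run in parallel. Values are means of three experiments.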

MT4 [2] = test: Effective concentration require to protect MT-4 cells from human immunodeficiency virus type 1 induced cytopathogenicity was determined by MTT method; format: functional, cell-based
Procedure, shortened: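 MT-4 cells infected with HIV-1, with test compounds added. Protection from virus-induced cytopathogenicity was read by MTT. EC50 is the concentration giving 50% protection. Values are means of three separate experiments, with variation among triplicates under 10%. Trovirdine served as the reference.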

MT4 [3] = test: Cytotoxic concentration required to reduce the viability of mock infected MT-4 cells determined by MTT method; format: functional; settings: Homo sapiens
Procedure, shortened: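 Viability of mock-infected MT-4 cells, assayed in parallel with the antiviral test, read by MTT. CC50 is the concentration that lowers viability by 50%. Values are means of three separate experiments, with variation among triplicates under 10%. The highest concentration tested was 100 µM.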

**Q.** How did the SI (MT4 [1]) turn out when O=C(O)c1ccccc1C(=O)NCCO/C(S)=N\c1ccccc1F was run?
**A.** >200

**Q.** And the EC50 (MT4 [2])?
**A.** 0.5 µM

**Q.** And the CC50 (MT4 [3])?
**A.** > 100 µM

**Q.** What does the source list for Cc1cccc(NC(=S)OCCNC(=O)c2ccccc2C(=O)O)c1?
**A.** SI (MT4 [1]): >20; EC50 (MT4 [2]): 5 µM; CC50 (MT4 [3]): > 100 µM

**Q.** How did the SI (MT4 [1]) turn out when O=C(O)c1ccccc1C(=O)NCCO/C(S)=N\c1ccc([N+](=O)[O-])cc1 was run?
**A.** >333

**Q.** And the EC50 (MT4 [2])?
**A.** 0.3 µM

**Q.** And the CC50 (MT4 [3])?
**A.** > 100 µM

**Q.** CC(COC(=S)Nc1ccc(Cl)cc1)N1C(=O)c2ccccc2C1=O (centres undefined) was tested. Which SI (MT4 [1]) did it give?
**A.** 880

**Q.** And the EC50 (MT4 [2])?
**A.** 0.05 µM

**Q.** And the CC50 (MT4 [3])?
**A.** 44 µM

**Q.** How did the SI (MT4 [1]) turn out when COc1ccccc1/N=C(/S)OCCNC(=O)c1ccccc1C(=O)O was run?
**A.** >1.5

**Q.** And the EC50 (MT4 [2])?
**A.** 65 µM

**Q.** And the CC50 (MT4 [3])?
**A.** > 100 µM

**Q.** O=C1c2ccccc2C(=O)N1CCOC(=S)NC1CCCCC1 was tested. Which SI (MT4 [1]) did it give?
**A.** >333

**Q.** What about the EC50 (MT4 [2]) of the same molecule?
**A.** 0.3 µM

**Q.** What about the CC50 (MT4 [3]) of the same molecule?
**A.** > 100 µM

**Q.** For COc1cccc(NC(=S)OCCNC(=O)c2ccccc2C(=O)O)c1, which SI (MT4 [1]) is on record?
**A.** >38.5

**Q.** What about the EC50 (MT4 [2]) of the same molecule?
**A.** 2.6 µM

**Q.** And the CC50 (MT4 [3])?
**A.** > 100 µM

**Q.** What does the source list for CCOC(=O)c1ccc(NC(=S)OCCN2C(=O)c3ccccc3C2=O)cc1?
**A.** SI (MT4 [1]): >4.3; EC50 (MT4 [2]): 23 µM; CC50 (MT4 [3]): > 100 µM

**Q.** How did the EC50 (MT4 [2]) turn out when O=C1c2ccccc2C(=O)N1CCOC(=S)Oc1ccc(Cl)cc1 was run?
**A.** > 100 µM

**Q.** What about the CC50 (MT4 [3]) of the same molecule?
**A.** > 100 µM

**Q.** How did the SI (MT4 [1]) turn out when CC(C)c1ccc(NC(=S)OCCN2C(=O)c3ccccc3C2=O)cc1 was run?
**A.** 2350

**Q.** And the EC50 (MT4 [2])?
**A.** 0.04 µM

**Q.** What about the CC50 (MT4 [3]) of the same molecule?
**A.** 94 µM

**Q.** Which results are given for CC(CN1C(=O)c2ccccc2C1=O)O/C(S)=N/c1ccc(Br)cc1 (centres undefined)?
**A.** SI (MT4 [1]): >43.5; EC50 (MT4 [2]): 2.3 µM; CC50 (MT4 [3]): > 100 µM

**Q.** O=C(O)c1ccccc1C(=O)NCCO/C(S)=N\c1ccccc1[N+](=O)[O-] was tested. Which EC50 (MT4 [2]) did it give?
**A.** > 100 µM

**Q.** And the CC50 (MT4 [3])?
**A.** > 100 µM

**Q.** Which SI (MT4 [1]) does the source give for Cc1ccccc1/N=C(/S)OCCN1C(=O)c2ccccc2C1=O here?
**A.** >27

**Q.** And the EC50 (MT4 [2])?
**A.** 3.7 µM

**Q.** And the CC50 (MT4 [3])?
**A.** > 100 µM

**Q.** With COc1ccccc1/N=C(/S)OCCN1C(=O)c2ccccc2C1=O as the molecule, how does the SI (MT4 [1]) read?
**A.** >17.9

**Q.** And the EC50 (MT4 [2])?
**A.** 5.6 µM

**Q.** And the CC50 (MT4 [3])?
**A.** > 100 µM

**Q.** How did the SI (MT4 [1]) turn out when O=C1C2CC=CCC2C(=O)N1CCOC(=S)Nc1ccc(Br)cc1 (centres undefined) was run?
**A.** >43

**Q.** And the EC50 (MT4 [2])?
**A.** 2.3 µM

**Q.** And the CC50 (MT4 [3])?
**A.** > 100 µM

**Q.** How did the SI (MT4 [1]) turn out when O=C1c2ccccc2C(=O)N1CCOC(=S)Nc1ccccc1Br was run?
**A.** >7.1

**Q.** And the EC50 (MT4 [2])?
**A.** 14 µM

**Q.** And the CC50 (MT4 [3])?
**A.** > 100 µM

**Q.** With O=C1C2C3C=CC(C3)C2C(=O)N1CCOC(=S)Nc1ccc(Cl)cc1 (centres undefined) as the molecule, how does the SI (MT4 [1]) read?
**A.** >1.5

**Q.** What about the EC50 (MT4 [2]) of the same molecule?
**A.** 68 µM

**Q.** And the CC50 (MT4 [3])?
**A.** > 100 µM

**Q.** For O=C1c2ccccc2C(=O)N1CCO/C(S)=N\c1ccccc1F, which SI (MT4 [1]) is on record?
**A.** >33

**Q.** And the EC50 (MT4 [2])?
**A.** 3 µM

**Q.** What about the CC50 (MT4 [3]) of the same molecule?
**A.** > 100 µM

**Q.** How did the SI (MT4 [1]) turn out when CC(CO/C(S)=N/c1ccc([N+](=O)[O-])cc1)N1C(=O)c2ccccc2C1=O (centres undefined) was run?
**A.** >167

**Q.** And the EC50 (MT4 [2])?
**A.** 0.6 µM

**Q.** What about the CC50 (MT4 [3]) of the same molecule?
**A.** > 100 µM

**Q.** Cc1ccc(OC(=S)OCCN2C(=O)c3ccccc3C2=O)cc1 was tested. Which EC50 (MT4 [2]) did it give?
**A.** > 100 µM

**Q.** And the CC50 (MT4 [3])?
**A.** > 100 µM

**Q.** What does the source list for O=C1C2CC=CCC2C(=O)N1CCOC(=S)Nc1ccc(Cl)cc1 (centres undefined)?
**A.** SI (MT4 [1]): >10.6; EC50 (MT4 [2]): 9.4 µM; CC50 (MT4 [3]): > 100 µM

**Q.** Cc1ccc2c(c1)C(=O)N(CCOC(=S)Nc1ccc(Cl)cc1)C2=O was tested. Which SI (MT4 [1]) did it give?
**A.** >4000

**Q.** What about the EC50 (MT4 [2]) of the same molecule?
**A.** 0.025 µM

**Q.** And the CC50 (MT4 [3])?
**A.** > 100 µM

**Q.** What does the source list for O=C1c2ccccc2C(=O)N1CCOC(=S)Nc1cccc(Cl)c1?
**A.** SI (MT4 [1]): >50; EC50 (MT4 [2]): 2 µM; CC50 (MT4 [3]): > 100 µM

**Q.** With Cc1cccc2c1C(=O)N(CCO/C(S)=N/c1ccc([N+](=O)[O-])cc1)C2=O as the molecule, how does the SI (MT4 [1]) read?
**A.** 1014

**Q.** What about the EC50 (MT4 [2]) of the same molecule?
**A.** 0.07 µM

**Q.** What about the CC50 (MT4 [3]) of the same molecule?
**A.** 71 µM

**Q.** CCOc1ccc(NC(=S)OCCN2C(=O)c3ccccc3C2=O)cc1 was tested. Which SI (MT4 [1]) did it give?
**A.** >14.3

**Q.** And the EC50 (MT4 [2])?
**A.** 7 µM

**Q.** And the CC50 (MT4 [3])?
**A.** > 100 µM

**Q.** Which results are given for O=C1c2ccccc2C(=O)N1CCO/C(S)=N\c1ccccc1C(F)(F)F?
**A.** SI (MT4 [1]): >1.5; EC50 (MT4 [2]): 65 µM; CC50 (MT4 [3]): > 100 µM

**Q.** How did the EC50 (MT4 [2]) turn out when O=C1c2ccccc2C(=O)N1CCO/C(S)=N\c1ccccc1[N+](=O)[O-] was run?
**A.** > 100 µM

**Q.** And the CC50 (MT4 [3])?
**A.** > 100 µM

**Q.** What does the source list for O=C1c2ccccc2C(=O)N1CCOC(=S)Nc1cccc([N+](=O)[O-])c1?
**A.** SI (MT4 [1]): >167; EC50 (MT4 [2]): 0.6 µM; CC50 (MT4 [3]): > 100 µM

**Q.** Which SI (MT4 [1]) does the source give for O=C1c2ccccc2C(=O)N1CCOC(=S)Nc1ccc(C(F)(F)F)cc1 here?
**A.** >2500

**Q.** And the EC50 (MT4 [2])?
**A.** 0.04 µM

**Q.** What about the CC50 (MT4 [3]) of the same molecule?
**A.** > 100 µM

**Q.** What does the source list for CC(C)c1ccccc1/N=C(/S)OCCN1C(=O)c2ccccc2C1=O?
**A.** SI (MT4 [1]): >2.3; EC50 (MT4 [2]): 43 µM; CC50 (MT4 [3]): > 100 µM

**Q.** CC(=O)c1cccc(NC(=S)OCCN2C(=O)c3ccccc3C2=O)c1 was tested. Which SI (MT4 [1]) did it give?
**A.** >23

**Q.** And the EC50 (MT4 [2])?
**A.** 4.3 µM

**Q.** And the CC50 (MT4 [3])?
**A.** > 100 µM

**Q.** COC(=O)c1ccccc1/N=C(/S)OCCNC(=O)c1ccccc1C(=O)O was tested. Which EC50 (MT4 [2]) did it give?
**A.** > 100 µM

**Q.** And the CC50 (MT4 [3])?
**A.** > 100 µM

**Q.** What does the source list for COC(=O)c1cccc(NC(=S)OCCNC(=O)c2ccccc2C(=O)O)c1?
**A.** EC50 (MT4 [2]): > 100 µM; CC50 (MT4 [3]): > 100 µM

**Q.** Which results are given for CCc1ccc(NC(=S)OCCN2C(=O)c3ccccc3C2=O)cc1?
**A.** SI (MT4 [1]): >1250; EC50 (MT4 [2]): 0.08 µM; CC50 (MT4 [3]): > 100 µM

**Q.** How did the SI (MT4 [1]) turn out when COc1ccc(NC(=S)OCCNC(=O)c2ccccc2C(=O)O)cc1 was run?
**A.** >500

**Q.** And the EC50 (MT4 [2])?
**A.** 0.2 µM

**Q.** And the CC50 (MT4 [3])?
**A.** > 100 µM
